The results in this text go back to article PMC3975472 (Biomolecules & Therapeutics, 2014).

Structures can show the parent of a compound that is named as a salt.

In series [1] the test system is 9 cytochrome P450 (CYP) family members (CYP1A2, CYP2A6, CYP2B6, CYP2C8, CYP2C9, CYP2C19, CYP2D6, CYP2E1, and CYP3A4). As to the kind of experiment: Cocktail probe assay in pooled HLMs, all 9 CYP isoforms together. The class given is in vitro ADME, human. The following applies: 0–50 μM, 37°C 60 min. Put shortly: (§1)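 Pooled HLMs (0.1 mg) in 0.1 M potassium phosphate, pH 7.4, with cocktail probe substrates, NADPH-generating system and test compound (0.1–25 μM, six levels). Pre-incubation with NADPH for 0 or 15 min (reference inhibitor: 20 min), then 60 min at 37°C. Stopped with acidified acetonitrile plus terfenadine internal standard; metabolites by LC-MS/MS (MRM). IC50 from percent activity vs log[I]; duplicates.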

A further series deals with T1, CYP2A6 (Homo sapiens, UniProt P11509).
T1 sequence (P11509 1-494): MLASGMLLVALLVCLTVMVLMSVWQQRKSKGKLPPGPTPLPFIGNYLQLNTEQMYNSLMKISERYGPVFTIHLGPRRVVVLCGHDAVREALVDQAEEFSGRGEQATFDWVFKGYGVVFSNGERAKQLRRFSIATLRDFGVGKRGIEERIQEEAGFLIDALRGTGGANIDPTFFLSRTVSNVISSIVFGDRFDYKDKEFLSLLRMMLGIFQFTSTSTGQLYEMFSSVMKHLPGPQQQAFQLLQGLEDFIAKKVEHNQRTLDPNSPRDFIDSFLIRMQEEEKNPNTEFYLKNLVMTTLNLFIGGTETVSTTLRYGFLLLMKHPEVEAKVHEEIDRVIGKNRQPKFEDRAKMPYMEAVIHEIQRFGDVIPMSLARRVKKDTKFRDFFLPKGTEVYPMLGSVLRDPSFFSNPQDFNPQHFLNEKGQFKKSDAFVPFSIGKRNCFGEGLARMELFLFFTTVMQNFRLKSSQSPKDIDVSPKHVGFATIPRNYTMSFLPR
As to the kind of experiment: Cocktail probe assay in pooled HLMs: CYP2A6-catalyzed coumarin 7-hydroxylase. Particulars: pre-incubation 20 min with NADPH, mean of duplicates. The series is classed as in vitro ADME. Put shortly:
as §1

The next series concerns the target T2, CYP1A2 (Homo sapiens, UniProt P05177).
T2 sequence (P05177 1-516): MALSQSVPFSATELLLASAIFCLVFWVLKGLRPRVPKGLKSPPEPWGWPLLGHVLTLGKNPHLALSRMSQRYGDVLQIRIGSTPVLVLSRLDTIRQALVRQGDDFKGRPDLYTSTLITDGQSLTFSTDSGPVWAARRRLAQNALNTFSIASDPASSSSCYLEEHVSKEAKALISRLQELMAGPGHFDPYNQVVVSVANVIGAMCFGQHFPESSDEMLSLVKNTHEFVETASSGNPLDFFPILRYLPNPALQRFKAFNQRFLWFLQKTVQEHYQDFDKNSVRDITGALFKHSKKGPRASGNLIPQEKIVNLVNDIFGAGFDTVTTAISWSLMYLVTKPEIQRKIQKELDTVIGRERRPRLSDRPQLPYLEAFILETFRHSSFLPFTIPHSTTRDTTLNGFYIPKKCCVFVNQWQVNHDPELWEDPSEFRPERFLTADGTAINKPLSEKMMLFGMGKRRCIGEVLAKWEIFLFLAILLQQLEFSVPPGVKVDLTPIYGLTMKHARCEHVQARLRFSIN
The series is described as follows: Cocktail probe assay in pooled HLMs: CYP1A2-catalyzed phenacetin O-deethylase. The series is classed as in vitro ADME. Particulars: pre-incubation 20 min with NADPH, mean of duplicates. Put shortly:
as §1

The target of a further series is CYP2D6 (Homo sapiens, UniProt P10635). The class given is in vitro ADME. Particulars: IC50, HLMs, pre-incubation 20 min with NADPH, mean of duplicates. Put shortly:
as §1

For another series, the target named is CYP2E1 (Homo sapiens, UniProt P05181). The series is classed as in vitro ADME. The following applies: IC50, HLMs, pre-incubation 20 min with NADPH, mean of duplicates. Put shortly:
as §1

The next series has as its target T3, CYP2B6 (Homo sapiens, UniProt P20813).
T3 sequence (P20813 1-491): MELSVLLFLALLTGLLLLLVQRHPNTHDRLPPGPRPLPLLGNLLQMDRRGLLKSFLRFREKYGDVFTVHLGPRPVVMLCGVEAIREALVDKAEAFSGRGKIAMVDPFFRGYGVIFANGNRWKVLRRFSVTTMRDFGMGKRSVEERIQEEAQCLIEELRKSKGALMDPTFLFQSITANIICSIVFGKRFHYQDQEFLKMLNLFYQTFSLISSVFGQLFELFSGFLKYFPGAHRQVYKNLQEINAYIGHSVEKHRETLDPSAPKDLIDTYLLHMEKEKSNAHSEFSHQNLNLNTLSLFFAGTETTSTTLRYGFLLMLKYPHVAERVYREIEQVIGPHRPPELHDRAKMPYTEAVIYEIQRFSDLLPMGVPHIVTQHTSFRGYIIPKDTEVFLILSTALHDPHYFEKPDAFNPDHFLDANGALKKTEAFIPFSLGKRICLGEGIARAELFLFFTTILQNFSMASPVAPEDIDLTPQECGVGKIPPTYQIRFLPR
As to the kind of experiment: Cocktail probe assay in pooled HLMs: CYP2B6-catalyzed bupropion hydroxylase. The following applies: pre-incubation 20 min with NADPH, mean of duplicates. The class given is in vitro ADME. Put shortly:
as §1

For another series, the target named is CYP2C19 (Homo sapiens, UniProt P33261). The series is described as follows: Cocktail probe assay in pooled HLMs: CYP2C19-catalyzed omeprazole 5-hydroxylase. Particulars: pre-incubation 20 min with NADPH, mean of duplicates. The class given is in vitro ADME. The method, boiled down: as §1
Another series has as its target T4, CYP2C8 (Homo sapiens, UniProt P10632).
T4 sequence (P10632 1-490): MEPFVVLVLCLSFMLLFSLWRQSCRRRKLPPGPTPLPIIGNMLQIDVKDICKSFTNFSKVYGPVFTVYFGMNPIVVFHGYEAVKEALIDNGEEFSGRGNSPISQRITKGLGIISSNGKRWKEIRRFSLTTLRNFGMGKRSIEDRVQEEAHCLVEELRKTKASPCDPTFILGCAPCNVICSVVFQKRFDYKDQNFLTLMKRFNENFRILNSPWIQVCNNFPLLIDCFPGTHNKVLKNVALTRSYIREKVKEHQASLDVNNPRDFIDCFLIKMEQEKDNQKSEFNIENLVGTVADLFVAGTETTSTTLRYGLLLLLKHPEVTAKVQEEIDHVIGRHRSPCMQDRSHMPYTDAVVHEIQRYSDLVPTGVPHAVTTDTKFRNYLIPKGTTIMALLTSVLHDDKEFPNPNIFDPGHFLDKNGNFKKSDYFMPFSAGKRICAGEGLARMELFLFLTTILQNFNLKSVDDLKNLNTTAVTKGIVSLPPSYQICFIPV
As to the kind of experiment: Cocktail probe assay in pooled HLMs: CYP2C8-catalyzed amodiaquine N-deethylase. The class given is in vitro ADME. Particulars: pre-incubation 20 min with NADPH, mean of duplicates. The method, boiled down: as §1

The target of another series is CYP2C9 (Homo sapiens, UniProt P11712). The series is described as follows: Cocktail probe assay in pooled HLMs: CYP2C9-catalyzed diclofenac 4′-hydroxylase. Particulars: pre-incubation 20 min with NADPH, mean of duplicates. The series is classed as in vitro ADME. The method, boiled down: as §1
CYP2C9, sequence (P11712 whole entry): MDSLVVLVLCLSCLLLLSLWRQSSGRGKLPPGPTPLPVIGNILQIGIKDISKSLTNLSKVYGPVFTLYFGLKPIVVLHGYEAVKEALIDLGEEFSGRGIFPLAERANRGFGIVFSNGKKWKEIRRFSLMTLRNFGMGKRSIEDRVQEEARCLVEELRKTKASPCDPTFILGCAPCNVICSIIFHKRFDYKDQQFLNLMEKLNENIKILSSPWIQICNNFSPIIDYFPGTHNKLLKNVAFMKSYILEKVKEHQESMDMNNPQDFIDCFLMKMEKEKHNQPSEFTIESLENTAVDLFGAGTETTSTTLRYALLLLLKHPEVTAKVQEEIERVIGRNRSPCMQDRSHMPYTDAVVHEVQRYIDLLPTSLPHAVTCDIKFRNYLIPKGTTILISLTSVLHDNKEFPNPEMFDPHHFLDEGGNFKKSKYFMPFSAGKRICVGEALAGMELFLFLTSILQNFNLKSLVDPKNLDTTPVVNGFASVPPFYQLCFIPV

CYP2E1, sequence (P05181 whole entry): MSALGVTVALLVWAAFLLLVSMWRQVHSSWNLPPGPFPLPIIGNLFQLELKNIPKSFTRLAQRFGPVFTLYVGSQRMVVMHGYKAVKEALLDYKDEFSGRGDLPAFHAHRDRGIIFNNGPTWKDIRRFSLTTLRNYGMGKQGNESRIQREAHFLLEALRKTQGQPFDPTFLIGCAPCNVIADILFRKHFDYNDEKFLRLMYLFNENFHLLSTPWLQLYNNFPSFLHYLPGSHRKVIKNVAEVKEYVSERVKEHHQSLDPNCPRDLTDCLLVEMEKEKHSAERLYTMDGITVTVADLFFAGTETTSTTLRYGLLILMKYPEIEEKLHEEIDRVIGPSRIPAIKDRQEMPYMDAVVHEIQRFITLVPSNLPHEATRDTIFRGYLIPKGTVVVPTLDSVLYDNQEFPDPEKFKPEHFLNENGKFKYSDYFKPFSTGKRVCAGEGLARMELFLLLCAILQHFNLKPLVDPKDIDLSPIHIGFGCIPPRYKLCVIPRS
CYP2C19, sequence (P33261 whole entry): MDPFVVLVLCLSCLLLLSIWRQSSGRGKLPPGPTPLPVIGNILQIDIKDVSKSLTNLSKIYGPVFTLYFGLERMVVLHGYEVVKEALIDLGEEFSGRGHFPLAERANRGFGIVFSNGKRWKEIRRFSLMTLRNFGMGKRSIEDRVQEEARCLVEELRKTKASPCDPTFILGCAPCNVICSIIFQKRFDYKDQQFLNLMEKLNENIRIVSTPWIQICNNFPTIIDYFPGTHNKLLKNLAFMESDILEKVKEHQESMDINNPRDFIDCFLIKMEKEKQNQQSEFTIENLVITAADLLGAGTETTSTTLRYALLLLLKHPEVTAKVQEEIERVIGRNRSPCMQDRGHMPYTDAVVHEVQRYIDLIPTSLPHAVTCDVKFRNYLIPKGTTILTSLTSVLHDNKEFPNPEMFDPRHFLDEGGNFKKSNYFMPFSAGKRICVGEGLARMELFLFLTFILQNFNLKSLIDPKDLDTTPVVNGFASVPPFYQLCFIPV
CYP2D6, sequence (P10635 whole entry): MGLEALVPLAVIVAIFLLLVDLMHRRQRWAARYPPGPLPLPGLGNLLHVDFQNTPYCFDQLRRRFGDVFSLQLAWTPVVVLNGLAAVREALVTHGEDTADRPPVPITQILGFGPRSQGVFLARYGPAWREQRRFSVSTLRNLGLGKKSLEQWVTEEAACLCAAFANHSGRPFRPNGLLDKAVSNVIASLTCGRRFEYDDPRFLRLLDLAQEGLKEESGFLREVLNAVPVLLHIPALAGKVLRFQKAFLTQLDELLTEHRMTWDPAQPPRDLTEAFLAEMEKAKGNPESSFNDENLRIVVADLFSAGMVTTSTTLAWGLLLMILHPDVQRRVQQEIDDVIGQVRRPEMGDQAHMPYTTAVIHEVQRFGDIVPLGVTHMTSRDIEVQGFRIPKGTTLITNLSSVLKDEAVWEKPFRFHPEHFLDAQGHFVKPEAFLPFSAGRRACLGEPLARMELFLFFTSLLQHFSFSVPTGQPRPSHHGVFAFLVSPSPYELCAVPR

Consider `CC(=O)Oc1c2oc3cc(O)c(O)cc3c2c(OC(C)=O)c2oc3cc(O)c(O)cc3c12` [Polyozellin, polyozellin], for which, in [1], the “inhibitory effects on the activities of all 9 CYPs” value is recorded as “weak inhibitory effects”.

In the case of `CCCC(C(=O)OCCN(CC)CC)(c1ccccc1)c1ccccc1` [SKF-525A, 2-diethylaminoethyl-2,2-diphenylvalerate-HCl], the IC50 – broadly, the point on the concentration scale where inhibition reaches its midpoint – was more than 50 µM against CYP2A6; more than 50 µM against CYP1A2; 3.5 µM against CYP2D6; more than 50 µM at CYP2E1; 0.9 µM on CYP2B6; 2.1 µM at CYP2C19. The figures for the 50% inhibitory concentration (IC50) against CYP2C8 and at CYP2C9 were 26.5 µM and 33.4 µM, respectively.
